eIF4E 4G PPI = eIF4E–eIF4G protein interaction inhibitors, primary screen, biochemical, uHTS, TR-FRET, eIF4GI fragment. Eukaryotic translation initiation factor 4E (Mus musculus) + Eukaryotic translation …. TR-FRET eIF4E-eIF4GI(517-606) binding, 2 h. inhibition, % at 21.7 µM. 0.37% of 220,000 active. AID 782, 2007;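 active = inhibition above about 30%, limit read from the data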
HCV core dimer = inhibitors of HCV core protein dimerization, primary screen, biochemical, TR-FRET, high-throughput; 0.33% of 300,000 active; inhibition, % at 5 µM; TR-FRET GST/Flag-core106 dimerization, 1536-well;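 active = inhibition above the mean of all tested compounds plus 3 SD, set per screening campaign, cut at about 45% in these data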
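System: GST/Flag-tagged HCV core106 proteins. Incubation: compound-protein-antibody incubation 4 h at 22.5 °C. Technique: HTRF with 340 nm excitation, 617/671 nm emission. Medium: KF-containing HEPES buffer, pH 7.45, DTT, CHAPS, BSA. Read-out: inhibition (%) from 671 over 617 nm ratio. Also added: Eu(K)-anti-GST 90 ng/mL plus XL665-anti-Flag 1 µg/mL.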
eIF4H FP inh = human eIF4H binding inhibitors, primary screen, translation initiation inhibitor project, biochemical, uHTS, fluorescence polarization; Eukaryotic translation initiation factor 4H (Homo sapiens), Q15056; eIF4H fluorescence polarization binding assay; inhibition, % at 35 µM; 0.94% of 290,000 active; AID 2012, 2009;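 also: calls also rest on retests at 20 µM and on dose response follow-up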
UBC9 SUMO inh = inhibitors of in vitro SUMOylation cascade, primary screen, biochemical, HTRF, uHTS; SUMO-conjugating enzyme UBC9 (Homo sapiens), P63279; HTRF SUMOylation assay, SAE1/SAE2 + UBC9; inhibition, % at 35 µM; 0.36% of 290,000 active; AID 2006, 2009; in the data active = inhibition above about 50%, passing the limit was not always enough
PABP FP inh = PABP poly(A) RNA binding inhibitors, primary screen, biochemical, fluorescence polarization, uHTS. calls only at 35 µM. Polyadenylate-binding protein 1 (Homo sapiens), P11940. 1% of 290,000 active;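 also: calls also rest on retests at 20 µM and on dose response follow-up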
Target sequence (P11940 whole entry, looked up): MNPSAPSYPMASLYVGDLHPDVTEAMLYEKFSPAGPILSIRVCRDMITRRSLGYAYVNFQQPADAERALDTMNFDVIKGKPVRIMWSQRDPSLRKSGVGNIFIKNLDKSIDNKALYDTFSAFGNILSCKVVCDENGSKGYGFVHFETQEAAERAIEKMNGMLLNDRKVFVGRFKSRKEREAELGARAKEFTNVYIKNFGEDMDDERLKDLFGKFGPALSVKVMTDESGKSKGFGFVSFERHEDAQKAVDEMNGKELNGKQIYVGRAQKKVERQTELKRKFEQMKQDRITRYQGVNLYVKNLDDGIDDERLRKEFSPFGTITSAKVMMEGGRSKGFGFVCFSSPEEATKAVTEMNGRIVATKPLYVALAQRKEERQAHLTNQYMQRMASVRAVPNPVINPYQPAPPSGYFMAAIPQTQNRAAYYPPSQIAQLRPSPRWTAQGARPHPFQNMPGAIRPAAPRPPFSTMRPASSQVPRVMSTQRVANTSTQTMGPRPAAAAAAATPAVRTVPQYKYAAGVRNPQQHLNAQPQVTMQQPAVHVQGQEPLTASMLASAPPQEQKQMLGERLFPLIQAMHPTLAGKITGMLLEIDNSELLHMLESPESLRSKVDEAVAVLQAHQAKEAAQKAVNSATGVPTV
MLLE-PAM2 inh = inhibitors of PABP1 MLLE–PAM2 peptide binding, primary screen, biochemical, fluorescence polarization, FITC-PAM2, GST-MLLE; inhibition, % at 20 µM; 0.36% of 360,000 active; AID 588489, 2011; in the data active = inhibition above about 35%, passing the limit was not always enough
Of the large screens only hits and unclear results are named; the others gave an inactive call; ! = not active in a repeat; [ ] = another dose, or the depositor's remark. In the library only some 1.8% were active in any assay of this set; here they are far more common. Unless noted, no rule for the calls is given here.

CN1CCN(C2=C(Cl)C(=O)C(c3cnc(N4CCCCC4)s3)=C(Cl)C2=O)CC1	eIF4E 4G PPI 54[fluorescence artefact?], eIF4H FP inh inconclusive
NC(=O)[C@@H]1CCCNc2c(I)cc([N+](=O)[O-])cc2C(=O)N[C@@H](CO)C(=O)NCC(=O)N1	none (no result: MLLE-PAM2 inh)
COc1ccc(OC)c(C(C(=O)NC2CCCCC2)N(Cc2ccco2)C(=O)c2ccccn2)c1 (stereo not drawn)	none (no result: eIF4E 4G PPI)
CCN(CC)S(=O)(=O)c1cccc(-c2nnc(SCC(=O)c3cc(C)n(C)c3C)o2)c1	PABP FP inh active
O=C(Cn1cnc2scc(-c3cccc([N+](=O)[O-])c3)c2c1=O)NCc1ccco1	HCV core dimer 64.5
CN1CCN(C(=O)CN(c2ccccc2)S(=O)(=O)N(C)C)CC1	none (no result: MLLE-PAM2 inh)
Cc1[nH]n(-c2ncc(-c3ccc(Cl)cc3)s2)c(=O)c1C(c1ccc(Cl)cc1)C(C#N)C#N (stereo not drawn)	UBC9 SUMO inh 70, PABP FP inh active
O=C(O)c1ccc2c(c1)NC(=O)C(N1CCCC1)S2 (stereo not drawn)	MLLE-PAM2 inh 54.8
CCCc1nc2c(=O)n(C)c(=O)nc-2n(C)n1	UBC9 SUMO inh 98 (no result: HCV core dimer)
CCN(C(=O)COC(=O)c1nc(Cl)ccc1Cl)C1CCS(=O)(=O)C1 (stereo not drawn)	none (no result: eIF4E 4G PPI, eIF4H FP inh, UBC9 SUMO inh, PABP FP inh)
CC(=O)N(C)c1ccc(NC(=S)Nc2ccccc2)cc1	none
C=CCn1c(SCc2cc(=O)n3ccsc3n2)nnc1C1CCCCC1	HCV core dimer 69, eIF4H FP inh 73, PABP FP inh active
CCOC(=O)CNc1ccc2c(c1)OCO2	eIF4H FP inh inconclusive, PABP FP inh active
Cc1ccc2c(c1C)NC(C(=O)O)C1CC=CC21 (stereo not drawn)	eIF4E 4G PPI 60.8!, HCV core dimer 71.0, eIF4H FP inh 94.1, UBC9 SUMO inh 58.1, PABP FP inh active
Cc1ccccc1-n1nc2c(c1NC(=O)c1cc3ccccc3o1)CS(=O)(=O)C2	none (no result: eIF4E 4G PPI, eIF4H FP inh, UBC9 SUMO inh, PABP FP inh)
COCCCn1c(=S)[nH]c2c(sc3ccccc32)c1=O	none
S=c1[nH]nc(-c2ccco2)n1/N=C/c1ccccc1Cl	none
COc1ccc(C2=NNC(c3cc(Cl)cc4c3OCOC4)C2)c(O)c1 (stereo not drawn)	eIF4H FP inh 52 (no result: MLLE-PAM2 inh)
COc1ccc2[nH]c3c(=O)n(CCCCC(=O)N4CCC(C(N)=O)CC4)c(=S)[nH]c3c2c1	MLLE-PAM2 inh 51
COc1cc2cc(CN(Cc3nnnn3Cc3ccco3)C3CCCCC3)c(=O)[nH]c2cc1OC	eIF4H FP inh 61, PABP FP inh active
FC(F)(F)c1ccc2c(c1)NCC1CCCN21 (stereo not drawn)	eIF4H FP inh 53, PABP FP inh active
C=CCn1c(NC(=O)c2ccc(Br)o2)c(S(=O)(=O)c2ccccc2)c2nc3ccccc3nc21	eIF4H FP inh inconclusive, PABP FP inh active
O=C(CCN1C(=O)c2ccccc2C1=O)N(CCO)Cc1ccccc1	none (no result: HCV core dimer)
O=[N+]([O-])c1c(Nc2ccccn2)cc(Cl)c2nonc12	eIF4H FP inh inconclusive, UBC9 SUMO inh 93.4, PABP FP inh inconclusive
CC1=C/C(=C\c2ccc3c(c2)OCO3)C(=O)S1	none
O=C(NCc1ccc2c(c1)OCO2)c1ccc2c(c1)OCCO2	eIF4E 4G PPI 68.7
CC(C)C[C@H](NC(=O)/C=C/[C@H]1O[C@@H](n2ccc(=O)[nH]c2=O)[C@H](O)[C@@H]1O)C(=O)O	none (no result: eIF4E 4G PPI, HCV core dimer, eIF4H FP inh, UBC9 SUMO inh, PABP FP inh)
CC(=O)Nc1cc(-c2ccc(CO)cc2)cn2c(-c3cccc(C(F)(F)F)c3)cnc12	none (no result: eIF4E 4G PPI, HCV core dimer, eIF4H FP inh, UBC9 SUMO inh, PABP FP inh)
O=C(N/N=C/C=C\c1ccco1)c1ccccn1	eIF4H FP inh 75, PABP FP inh active
CCOC(=O)c1c(-c2ccc(-c3ccccc3)cc2)csc1NC(=O)C1C2CCC(O2)C1C(=O)O (stereo not drawn)	HCV core dimer 46.4, eIF4H FP inh inconclusive
Oc1ccc(Cl)cc1C1=NNC(c2cc(Br)cc3c2OCOC3)C1 (stereo not drawn)	none
O=C(O)c1ccc2c(c1)C1C=CCC1C(c1ccncc1)N2 (stereo not drawn)	eIF4H FP inh 97.0, PABP FP inh active
CCOC(=O)c1sc(=S)n(-c2ccccc2Cl)c1SC	MLLE-PAM2 inh 39
COc1ccc(-c2csc(NC(=O)CSc3n[nH]c(N)n3)n2)cc1	MLLE-PAM2 inh 37
CC(=O)c1ccc2c(c1)C1C=CCC1C(c1cc3c(cc1Br)OCO3)N2 (stereo not drawn)	none (no result: eIF4E 4G PPI, eIF4H FP inh, UBC9 SUMO inh, PABP FP inh)
Cn1c(=O)c2c(ncn2CC(=O)OCC(=O)NC(c2ccccc2)c2ccccc2)n(C)c1=O	none
CC(C)CC(=O)Nc1ccc(Oc2ccc3c(c2)C(=O)NC3=O)cc1	none (no result: eIF4E 4G PPI)
CCCCN(C)S(=O)(=O)c1cc2c3c(c1)CCC(=O)N3CCC2	none (no result: eIF4E 4G PPI)
Cc1ccc(-c2ccc(/C=N/N3C(=O)C4C5C=CC(CC5)C4C3=O)o2)c([N+](=O)[O-])c1 (stereo not drawn)	eIF4H FP inh 52.7, PABP FP inh active
O=c1[nH]c(Nc2ccc(F)cc2)cc2ccccc12	PABP FP inh active (no result: UBC9 SUMO inh)
COc1ccc(CCN(C)C(=O)/C=C/c2c(Cl)nc3ccccn23)cc1OC	none
O=C(NCc1ccccc1)c1onc(CSc2ccc(F)c(F)c2)c1C(=O)NCc1ccccc1	none (no result: eIF4E 4G PPI, eIF4H FP inh, UBC9 SUMO inh, PABP FP inh)
CSCCC(NC(N)=O)C(=O)Nc1ccc2ccccc2c1 (stereo not drawn)	none
O=c1[nH]c2cc3c(cc2cc1CN(Cc1nnnn1CC1CCCO1)C1CCCCC1)OCO3 (stereo not drawn)	none
O=C(c1c(Cl)cccc1Cl)N1CCN(c2ncccn2)CC1	none (no result: eIF4E 4G PPI)
Cc1ccc(NC(=S)NC(=O)c2cncc(Br)c2)c(C)c1	none (no result: eIF4E 4G PPI, eIF4H FP inh, UBC9 SUMO inh, PABP FP inh)
CC1=NN(c2ccc(C(=O)OC(C)C)cc2)C(=O)/C1=C\C=C\c1ccco1	none
CCOC(=O)/C=C/C(=O)Nc1ccc(S(=O)(=O)Nc2nccs2)cc1	none (no result: eIF4E 4G PPI)
Cc1ccccc1NC(=O)CN1C(=O)S/C(=C\c2ccc(-c3cccc(C(=O)O)c3C)o2)C1=O	none
Cc1ccc(Sc2ncccc2C(N)=O)cc1	none (no result: eIF4E 4G PPI, eIF4H FP inh, UBC9 SUMO inh, PABP FP inh)
Cc1cc(C)c2c(c1)NC(C(=O)O)C1CC=CC21 (stereo not drawn)	eIF4H FP inh 92.8, PABP FP inh active (no result: eIF4E 4G PPI)
Cn1c(=O)n(C)c2cc([N+](=O)[O-])c(N3CCN(C(=O)c4cccc(F)c4)CC3)cc21	none
Cc1ccccc1NC(=O)CSc1ccc(-c2ccco2)nn1	eIF4H FP inh inconclusive, PABP FP inh active
CC(=O)OC1=C(C#N)Cn2ccc3cccc1c32	eIF4E 4G PPI 32 (no result: MLLE-PAM2 inh)
Cn1c(SCC(=O)N/N=C/C=C/c2ccco2)nc2ccccc21	none
O=C(CCNS(=O)(=O)c1ccccc1F)NC1CCCCCC1	none (no result: eIF4E 4G PPI, HCV core dimer, eIF4H FP inh, UBC9 SUMO inh, PABP FP inh)
COc1ccc2nc(NC(=S)N(C)C)sc2c1	eIF4E 4G PPI 41.0[fluorescence artefact?]

Source: PubChem (several laboratories)
